According to ChEMBL document CHEMBL1138353, “Facile stereospecific synthesis and biological evaluation of (S)- and (R)-2-amino-2-methyl-4-[123I]iodo-3-(E)-butenoic acid for brain tumor imaging with single photon emission computerized tomography” (J Med Chem, 2007):

How the values were obtained:
Thyroid gland [1] = experiment: Biodistribution in 9L cells bearing Fischer 344 rat thyroid at 15 to 30 uCi, iv after 120 mins; format: ADME, organism-based; settings: in vivo, 2 h
Method in brief: (§1)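 Male Fischer 344 rats (125–175 g) bearing intracranial 9L gliosarcoma implants; radioiodinated tracer (123I for S, 131I for R) purified in saline, given intravenously. Tissues harvested at 30, 60 or 120 min, radioactivity expressed as %ID/g (thyroid per organ). Groups: S study 5 rats per time; R study 5 at 30 min, 4 at 60 and 120 min.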

Pancreas [2] = experiment: Biodistribution in 9L cells bearing Fischer 344 rat pancreas at 15 to 30 uCi, iv after 60 mins; format: ADME, organism-based; settings: in vivo, 1 h; method in brief: as §1
Lung [3] = experiment: Biodistribution in 9L cells bearing Fischer 344 rat lung at 15 to 30 uCi, iv after 120 mins; format: ADME, organism-based; settings: in vivo, 2 h; method in brief: as §1
Rattus norvegicus [4] = experiment: Biodistribution in 9L cells bearing Fischer 344 rat tumor at 15 to 30 uCi, iv after 120 mins; format: ADME, organism-based, Neoplasm; settings: in vivo, 2 h; method in brief: as §1
9L [5] = experiment: Drug uptake per 10^6 cells in rat 9L cells after 30 mins; format: ADME, cell-based; settings: 0.5 h
Method in brief: (§2)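 Cultured rat 9L gliosarcoma cells incubated 30 min with 131I-labelled tracer, with or without A-type inhibitor N-MeAIB or L-type inhibitor BCH. Uptake expressed as percent of initial dose per 1 × 10^6 cells, normalized for dose and cell number. Inhibition compared to control by one-way ANOVA; SD shown.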

Pancreas [6] = experiment: Biodistribution in 9L cells bearing Fischer 344 rat pancreas at 15 to 30 uCi, iv after 120 mins; format: ADME, organism-based; settings: in vivo, 2 h; method in brief: as §1
Liver [7] = experiment: Biodistribution in 9L cells bearing Fischer 344 rat liver at 15 to 30 uCi, iv after 30 mins; format: ADME, organism-based; settings: in vivo, 0.5 h; method in brief: as §1
Thyroid gland [8] = experiment: Biodistribution in 9L cells bearing Fischer 344 rat thyroid at 15 to 30 uCi, iv after 30 mins; format: ADME, organism-based; settings: in vivo, 0.5 h; method in brief: as §1
Spleen [9] = experiment: Biodistribution in 9L cells bearing Fischer 344 rat spleen at 15 to 30 uCi, iv after 30 mins; format: ADME, organism-based; settings: in vivo, 0.5 h; method in brief: as §1
Blood [10] = experiment: Biodistribution in 9L cells bearing Fischer 344 rat blood at 15 to 30 uCi, iv after 120 mins; format: ADME, organism-based; settings: in vivo, 2 h; method in brief: as §1
Testes [11] = experiment: Biodistribution in 9L cells bearing Fischer 344 rat testes at 15 to 30 uCi, iv after 30 mins; format: ADME, organism-based, Testis; settings: in vivo, 0.5 h; method in brief: as §1
Pancreas [12] = experiment: Biodistribution in 9L cells bearing Fischer 344 rat pancreas at 15 to 30 uCi, iv after 30 mins; format: ADME, organism-based; settings: in vivo, 0.5 h; method in brief: as §1
Bone [13] = experiment: Biodistribution in 9L cells bearing Fischer 344 rat bone at 15 to 30 uCi, iv after 120 mins; format: ADME, organism-based, Bone element; settings: in vivo, 2 h; method in brief: as §1
Nucleic Acid [14] = experiment: Ratio of drug level in tumor to brain in 9L cells bearing Fischer 344 rat at 15 to 30 uCi, iv after 60 mins; format: ADME, organism-based; settings: in vivo, 1 h
Method in brief: (§3)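 Intracranial 9L gliosarcoma in male Fischer 344 rats (125–175 g). The 123I-labelled (S) or 131I-labelled (R) tracer was given iv in saline. Tumor and normal brain %ID/g were measured at 30, 60 or 120 min, and the ratio was taken from these. Groups were 5 per time for S, and 5/4/4 for R.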

Liver [15] = experiment: Biodistribution in 9L cells bearing Fischer 344 rat liver at 15 to 30 uCi, iv after 60 mins; format: ADME, organism-based; settings: in vivo, 1 h; method in brief: as §1
Heart [16] = experiment: Biodistribution in 9L cells bearing Fischer 344 rat heart at 15 to 30 uCi, iv after 120 mins; format: ADME, organism-based; settings: in vivo, 2 h; method in brief: as §1
Blood [17] = experiment: Biodistribution in 9L cells bearing Fischer 344 rat blood at 15 to 30 uCi, iv after 60 mins; format: ADME, organism-based; settings: in vivo, 1 h; method in brief: as §1
Kidney [18] = experiment: Biodistribution in 9L cells bearing Fischer 344 rat kidney at 15 to 30 uCi, iv after 120 mins; format: ADME, organism-based; settings: in vivo, 2 h; method in brief: as §1
Kidney [19] = experiment: Biodistribution in 9L cells bearing Fischer 344 rat kidney at 15 to 30 uCi, iv after 60 mins; format: ADME, organism-based; settings: in vivo, 1 h; method in brief: as §1
Brain [20] = experiment: Biodistribution in 9L cells bearing Fischer 344 rat brain at 15 to 30 uCi, iv after 120 mins; format: ADME, organism-based; settings: in vivo, 2 h; method in brief: as §1
Bone [21] = experiment: Biodistribution in 9L cells bearing Fischer 344 rat bone at 15 to 30 uCi, iv after 30 mins; format: ADME, organism-based, Bone element; settings: in vivo, 0.5 h; method in brief: as §1
Rattus norvegicus [22] = experiment: Biodistribution in 9L cells bearing Fischer 344 rat tumor at 15 to 30 uCi, iv after 30 mins; format: ADME, organism-based, Neoplasm; settings: in vivo, 0.5 h; method in brief: as §1
Muscle tissue [23] = experiment: Biodistribution in 9L cells bearing Fischer 344 rat muscle at 15 to 30 uCi, iv after 60 mins; format: ADME, organism-based; settings: in vivo, 1 h; method in brief: as §1
Spleen [24] = experiment: Biodistribution in 9L cells bearing Fischer 344 rat spleen at 15 to 30 uCi, iv after 60 mins; format: ADME, organism-based; settings: in vivo, 1 h; method in brief: as §1
Bone [25] = experiment: Biodistribution in 9L cells bearing Fischer 344 rat bone at 15 to 30 uCi, iv after 60 mins; format: ADME, organism-based, Bone element; settings: in vivo, 1 h; method in brief: as §1
Spleen [26] = experiment: Biodistribution in 9L cells bearing Fischer 344 rat spleen at 15 to 30 uCi, iv after 120 mins; format: ADME, organism-based; settings: in vivo, 2 h; method in brief: as §1
Heart [27] = experiment: Biodistribution in 9L cells bearing Fischer 344 rat heart at 15 to 30 uCi, iv after 30 mins; format: ADME, organism-based; settings: in vivo, 0.5 h; method in brief: as §1
Rattus norvegicus [28] = experiment: Biodistribution in 9L cells bearing Fischer 344 rat tumor at 15 to 30 uCi, iv after 60 mins; format: ADME, organism-based, Neoplasm; settings: in vivo, 1 h; method in brief: as §1
Brain [29] = experiment: Biodistribution in 9L cells bearing Fischer 344 rat brain at 15 to 30 uCi, iv after 30 mins; format: ADME, organism-based; settings: in vivo, 0.5 h; method in brief: as §1
Liver [30] = experiment: Biodistribution in 9L cells bearing Fischer 344 rat liver at 15 to 30 uCi, iv after 120 mins; format: ADME, organism-based; settings: in vivo, 2 h; method in brief: as §1
Heart [31] = experiment: Biodistribution in 9L cells bearing Fischer 344 rat heart at 15 to 30 uCi, iv after 60 mins; format: ADME, organism-based; settings: in vivo, 1 h; method in brief: as §1
Muscle tissue [32] = experiment: Biodistribution in 9L cells bearing Fischer 344 rat muscle at 15 to 30 uCi, iv after 30 mins; format: ADME, organism-based; settings: in vivo, 0.5 h; method in brief: as §1
Kidney [33] = experiment: Biodistribution in 9L cells bearing Fischer 344 rat kidney at 15 to 30 uCi, iv after 30 mins; format: ADME, organism-based; settings: in vivo, 0.5 h; method in brief: as §1
Thyroid gland [34] = experiment: Biodistribution in 9L cells bearing Fischer 344 rat thyroid at 15 to 30 uCi, iv after 60 mins; format: ADME, organism-based; settings: in vivo, 1 h; method in brief: as §1
Nucleic Acid [35] = experiment: Ratio of drug level in tumor to brain in 9L cells bearing Fischer 344 rat at 15 to 30 uCi, iv after 30 mins; format: ADME, organism-based; settings: in vivo, 0.5 h; method in brief: as §3
Muscle tissue [36] = experiment: Biodistribution in 9L cells bearing Fischer 344 rat muscle at 15 to 30 uCi, iv after 120 mins; format: ADME, organism-based; settings: in vivo, 2 h; method in brief: as §1
Brain [37] = experiment: Biodistribution in 9L cells bearing Fischer 344 rat brain at 15 to 30 uCi, iv after 60 mins; format: ADME, organism-based; settings: in vivo, 1 h; method in brief: as §1
Lung [38] = experiment: Biodistribution in 9L cells bearing Fischer 344 rat lung at 15 to 30 uCi, iv after 30 mins; format: ADME, organism-based; settings: in vivo, 0.5 h; method in brief: as §1
Blood [39] = experiment: Biodistribution in 9L cells bearing Fischer 344 rat blood at 15 to 30 uCi, iv after 30 mins; format: ADME, organism-based; settings: in vivo, 0.5 h; method in brief: as §1
Testes [40] = experiment: Biodistribution in 9L cells bearing Fischer 344 rat testes at 15 to 30 uCi, iv after 120 mins; format: ADME, organism-based, Testis; settings: in vivo, 2 h; method in brief: as §1
Nucleic Acid [41] = experiment: Ratio of drug level in tumor to brain in 9L cells bearing Fischer 344 rat at 15 to 30 uCi, iv after 120 mins; format: ADME, organism-based; settings: in vivo, 2 h; method in brief: as §3
Lung [42] = experiment: Biodistribution in 9L cells bearing Fischer 344 rat lung at 15 to 30 uCi, iv after 60 mins; format: ADME, organism-based; settings: in vivo, 1 h; method in brief: as §1
Testes [43] = experiment: Biodistribution in 9L cells bearing Fischer 344 rat testes at 15 to 30 uCi, iv after 60 mins; format: ADME, organism-based, Testis; settings: in vivo, 1 h; method in brief: as §1
9L [44] = experiment: Drug uptake per 10^6 cells in rat 9L cells after 30 mins assessed as uptake inhibition in presence of 2-aminobicyclo[2.2.1]-heptane-2-carboxylic acid relative to control; format: ADME, cell-based; set-up: scale not given: the % may be the effect or the level left; settings: 0.5 h; method in brief: as §2

Drug uptake (Thyroid gland [1]): 0.36 %ID/organ
Drug uptake (Pancreas [2]): 1.86 % ID/g
Drug uptake (Lung [3]): 0.45 % ID/g
Drug uptake (Rattus norvegicus [4]): 0.39 % ID/g
Drug uptake (9L [5]): 0.07 %ID
Drug uptake (Pancreas [6]): 0.78 % ID/g
Drug uptake (Liver [7]): 0.31 % ID/g
Drug uptake (Thyroid gland [8]): 0.08 %ID/organ
Drug uptake (Spleen [9]): 0.3 % ID/g
Drug uptake (Blood [10]): 0.56 % ID/g
Drug uptake (Testes [11]): 0.09 % ID/g
Drug uptake (Pancreas [12]): 1.21 % ID/g
Drug uptake (Bone [13]): 0.26 % ID/g
Ratio (Nucleic Acid [14]): 7.7
Drug uptake (Liver [15]): 0.6 % ID/g
Drug uptake (Heart [16]): 0.34 % ID/g
Drug uptake (Blood [17]): 0.69 % ID/g
Drug uptake (Kidney [18]): 1.76 % ID/g
Drug uptake (Kidney [19]): 3.43 % ID/g
Drug uptake (Brain [20]): 0.051 % ID/g
Drug uptake (Bone [21]): 0.13 % ID/g
Drug uptake (Rattus norvegicus [22]): 0.19 % ID/g
Drug uptake (Muscle tissue [23]): 0.4 % ID/g
Drug uptake (Spleen [24]): 0.5 % ID/g
Drug uptake (Bone [25]): 0.34 % ID/g
Drug uptake (Spleen [26]): 0.31 % ID/g
Drug uptake (Heart [27]): 0.19 % ID/g
Drug uptake (Rattus norvegicus [28]): 0.51 % ID/g
Drug uptake (Brain [29]): 0.018 % ID/g
Drug uptake (Liver [30]): 0.37 % ID/g
Drug uptake (Heart [31]): 0.43 % ID/g
Drug uptake (Muscle tissue [32]): 0.26 % ID/g
Drug uptake (Kidney [33]): 2.91 % ID/g
Drug uptake (Thyroid gland [34]): 0.25 %ID/organ
Ratio (Nucleic Acid [35]): 10
Drug uptake (Muscle tissue [36]): 0.26 % ID/g
Drug uptake (Brain [37]): 0.066 % ID/g
Drug uptake (Lung [38]): 0.27 % ID/g
Drug uptake (Blood [39]): 0.22 % ID/g
Drug uptake (Testes [40]): 0.23 % ID/g
Ratio (Nucleic Acid [41]): 7.6
Drug uptake (Lung [42]): 0.65 % ID/g
Drug uptake (Testes [43]): 0.26 % ID/g
Activity (9L [44]): 57%
SMILES: C[C@@](N)(/C=C/[131I])C(=O)O
